Here are results for two molecules from PMC4780734 (International Journal of Nanomedicine, 2016).

Entries after “also recorded” stand apart in the source; their conditions may differ. Where only a bound is given, the exact number is not on record here.

Data set [1] can be described thus: Pharmacokinetic study after single IV injection. It counts as in vivo, male Sprague–Dawley rats.
The nature of a further data set: In vitro release of. It counts as physicochemical. The conditions noted are these: for accumulated amount of released (dach)Pt(II): pH 7.4, 37°C. Put shortly:
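Conjugate solution (2 mg/mL) was dialysed in cellulose tubing (MWCO 2,000 Da) against phosphate buffer at pH 5.4 or 7.4, at 37°C with stirring at 100 rpm under sink conditions. Dialysate was sampled at set times over 10 days. Released Pt was measured by ICP-MS and expressed as cumulative % of total loaded (dach)Pt.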

Data set [2] in a line: Solubility of the isolated solid. The conditions noted are these: light yellow solid. It counts as physicochemical.
Data set [3] has as its system gastric tumor cell line (MKN-28). The data set can be described thus: Nude mouse xenograft trial. It counts as in vivo, BALB/C nude mice. Put shortly: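 MKN-28 xenografts were grown in BALB/C nude mice (5 weeks, 15–20 g). Test and reference drugs were dosed to equal (dach)Pt content, at 8 mg (dach)Pt/kg, and reference drug was also given at 16 mg (dach)Pt/kg. Tumour growth and body weight were monitored.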

A short description of data set [4]: Clearance study of Cy5.5-labeled PP from major organs by ex vivo imaging. Type of data set: in vivo, BALB/C nude mice. The conditions noted are these: Cy5.5-labeled PP 300 mg/kg IV, mice without tumor, postinjection. A digest of the protocol: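 Tumour-free BALB/C nude mice (n=30; 5 weeks, 15–20 g; acclimatised 4 days) received the Cy5.5-labelled conjugate at 300 mg/kg IV via the tail vein. Mice were killed at short intervals during week 1, then weekly. Dissected organs were imaged by CCD camera through a 680–720 nm Cy5.5 filter until each organ's intensity fell below that of a blank organ.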

In another data set the test system is male ICR mice. The data set can be described thus: Acute toxicity study. Type of data set: in vivo.
A short description of data set [5]: Bioimaging of Pt in mouse kidney by laser ablation ICP-MS. It counts as in vivo. Particulars: listed as PP. A digest of the protocol: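 Mouse kidneys were dissected at 2, 12 and 24 h after IV injection, following the biodistribution procedure. Reference drug was dosed to match on (dach)Pt content. Kidneys were cryostat-sectioned at 100 μm and dried at room temperature. Pt was mapped by femtosecond laser ablation ICP-MS.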

The nature of data set [6]: Particle size distribution by dynamic light scattering. The conditions noted are these: hydrodynamic size. Type of data set: physicochemical.
Data set [7] in a line: Lower critical solution temperature. It counts as physicochemical.
Data set [8] deals with non-small-cell lung carcinoma A549 cells. The data set can be described thus: Biodistribution of Cy5.5-labeled PP by ex vivo imaging in tumor-bearing mice. Particulars: Cy5.5-labeled PP 60 mg/kg IV. More on the design: species or system BALB/C nude mice. A digest of the protocol:
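BALB/C nude mice (5 weeks, 15–20 g) were acclimatised for 4 days. A549 cells (1×10^7 in serum-free RPMI 1640) were injected s.c. into the right flank. After 2 weeks, with tumours at 250–300 mm3, mice received the Cy5.5-labelled conjugate (60 mg/kg in saline) IV via the tail vein. Mice were killed at 12, 24, 48 and 72 h, with blood taken by cardiac puncture. Tumour, muscle, liver, kidney, spleen, lung and blood were imaged by CCD camera through a 680–720 nm Cy5.5 emission filter.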

Data set [9] in a line: Critical aggregation concentration by fluorescence pyrene method. Particulars: in saline. Type of data set: physicochemical.

As to `O=C1[O][Pt]2([NH][C@@H]3CCCC[C@H]3[NH]2)[O]C1=O` [Oxaliplatin, oxaliplatin, reference compound], in [1] (single IV 1 mg (dach)Pt/kg, male rats, listed as OX), the AUC is recorded as 2,320.4 ng h/mL.

With “[NP(MPEG550)(AE)(AA)Pt(dach)]n [Polyplatin]”, the “accumulated amount of platinum released” value in “In vitro release of” (pH 5.4, 37°C, 10 days) worked out at 98%. In addition, the “accumulated amount of released (dach)Pt(II)” value worked out at 18% in “In vitro release of” (24 hours) and 72% in “In vitro release of” (10 days). Further, in data set [2], the solubility result was “soluble in water and polar organic solvents”. Besides, the antitumor activity result is reported as “comparable to OX” in data set [3] (8 mg (dach)Pt/kg IV on days 1, 5, 9, MKN-28 xenograft) and “much better activity” in data set [3] (double dose of 16 mg (dach)Pt/kg IV on days 1, 5, 9, MKN-28 xenograft, listed as PP). Also, the “death of test mice” value in data set [3] (16 mg (dach)Pt/kg IV, MKN-28 xenograft) is “without any death”. Moreover, the “antitumor efficacy compared with OX, overall” value in [3] (MKN-28 xenograft, listed as PP) is recorded as “remarkably higher antitumor activity”. The “systemic toxicity compared with OX” value in data set [3] (MKN-28 xenograft, listed as PP) is listed as “lower systemic toxicity; also recorded: low systemic toxicity”. The body weight changes result in data set [3] (low and high doses, during the drug injection period (days 1, 5, and 9)) is reported as “nearly no body weight changes”. In addition, the “time to clearance from all the major organs including the liver” value in data set [4] was “about 4 weeks”. Besides, in the data set with male ICR mice (5, 50, 300 and 2,000 mg/kg IV, 14 days), the “body weight change depending on the dose” value is given as “no considerable difference in body weight change”. For the same molecule, the LD50 result in the data set with male ICR mice (IV in saline, ICR mice, 14 days observation) is listed as “more than 2000 mg/kg”. In addition, the “excretion of platinum from kidney” value in data set [5] (12 and 24 hours postinjection) is “more rapidly excreted than monomeric OX”. For the same molecule, in data set [5] (2 hours postinjection, same dose based on (dach)Pt content), the “platinum distribution/accumulation in kidney” value is “accumulates much less in kidney; also recorded: much less and relatively homogeneous distribution; also recorded: accumulated much less in the kidney”. In addition, the mean diameter in [6] is on record as 55.1 nm. Moreover, the “Lower critical solution temperature (LCST)” value in [7] (5% solution) is “higher than 100 °C”; in data set [7] (given with the synthesis), greater than 100 °C. Besides, the “clearance time relative to OX” value in data set [1] (PP (6.3 mL/h) compared with OX (116.36 mL/h)) is listed as “about 18 times”. In addition, in [1] (PP compared with OX, rats), the “half-life of the β phase relative to OX” value was “more than twice longer”. In addition, in data set [1] (single IV 1 mg (dach)Pt/kg, male rats, listed as PP), the “t1/2 β” value was determined as 13.3 h. In addition, the “plasma concentration course (fluorescence)” value in [8] (12 to 72 hours postinjection) was “decrease slowly”. Moreover, in [8] (A549 tumor-bearing mice, EPR effect, listed as PP), the “tumor accumulation / tumor selectivity” value is recorded as “high tumor selectivity”. For the same molecule, the “time of maximum concentration in tumor” value in [8] (A549 tumor-bearing mice, postinjection) turned out to be 48 h. In addition, the “tumor-to-tissue ratio, maximum value” in data set [8] (at 48 hours postinjection) is recorded as 12. Also, the “critical aggregation concentration (CAC)” value in [9] and in data set [9] (unit as printed in b33) was 18.5 mg/L each time.
